# Legend:
# [1] = target: Tyrosine-protein kinase JAK1 (Homo sapiens) (UniProt P23458); experiment: Binding affinity to wild-type human partial length JAK1 JH1 catalytic domain (V856 to K1154 residues) expressed in bacterial expression system assessed as residual binding level at 1 uM by Kinomescan method relative to control
# [2] = target: Serine/threonine-protein kinase 25 (Homo sapiens) (UniProt O00506); experiment: Binding affinity to wild-type human partial length YSK1 (V14 to H295 residues) expressed in bacterial expression system assessed as residual binding level at 1 uM by Kinomescan method relative to control
# [3] = target: Serine/threonine-protein kinase RIO1 (Homo sapiens) (UniProt Q9BRS2); experiment: Binding affinity to wild-type human full length RIOK1 (M1 to K568 residues) expressed in bacterial expression system assessed as residual binding level at 1 uM by Kinomescan method relative to control
# Outline: (§1)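 Single-concentration KINOMEscan (DiscoverX) binding screen at 1 μM against a panel of 468 purified kinases and mutants. The read-out is binding relative to control.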
# [4] = target: Serine/threonine-protein kinase ULK2 (Homo sapiens) (UniProt Q8IYT8); experiment: Binding affinity to wild-type human partial length ULK2 (M1 to S301 residues) expressed in mammalian expression system assessed as residual binding level at 1 uM by Kinomescan method relative to control
# Outline: (§2)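 KINOMEscan competition binding against a panel of 468 purified kinases/mutants, compound tested at 1 μM; readout is relative binding activity versus control.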
# [5] = system: Epidermal growth factor receptor (Homo sapiens), P00533 [L858R,T790M]; experiment: Binding affinity to human partial length EGFR L858R/T790M double mutant (R669 to V1011 residues) expressed in mammalian expression system assessed as residual binding level at 1 uM by Kinomescan method relative to control
# Outline: (§3)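 Kinome-wide single-concentration binding screen (KINOMEscan) at 1 μM against a panel of 468 purified kinases and mutants. Read-out is relative binding of each kinase compared with control. Selectivity across the panel was summarised as an S(10) score.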
# [6] = Cmax in Sprague-Dawley rat at 10 mg/kg, po; assay type: ADME, organism-based; set-up: dose 10 mg/kg, route oral; conditions: in vivo
# Outline: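 Male Sprague-Dawley rats, 6–8 weeks old and fasted overnight, dosed IV at 1 mg/kg or PO at 10 mg/kg. Formulation was 5% DMSO/40% PEG400/55% saline (1 mg/mL). Jugular blood collected on heparin from 1 min to 8 h (IV) or 5 min to 24 h (PO). Plasma separated by centrifugation at 2–8 °C and stored at −80 °C.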
# [7] = target: Dual specificity mitogen-activated protein kinase kinase 3 (Homo sapiens) (UniProt P46734); experiment: Binding affinity to wild-type human full length MEK3 (M1 to S318 residues) expressed in mammalian expression system assessed as residual binding level at 1 uM by Kinomescan method relative to control; outline: as §1
# [8] = system: Mast/stem cell growth factor receptor Kit (Homo sapiens), P10721 [V559D,T670I]; experiment: Binding affinity to human partial length KIT V559D/T670I double mutant (Y545 to D952 residues) expressed in bacterial expression system assessed as residual binding level at 1 uM by Kinomescan method relative to control; outline: as §3
# [9] = target: Casein kinase I isoform alpha-like (Homo sapiens) (UniProt Q8N752); experiment: Binding affinity to wild-type human full length CSNK1A1L (M1 to N337 residues) expressed in bacterial expression system assessed as residual binding level at 1 uM by Kinomescan method relative to control
# Outline: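 Single-concentration (1 μM) competition-binding screen run by KINOMEscan against a panel of 468 purified kinases and mutants. The read-out is the relative binding activity of the test compound to each kinase.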
# [10] = target: T1, Mast/stem cell growth factor receptor Kit (Homo sapiens, UniProt P10721); experiment: Binding affinity to wild-type human partial length autoinhibited KIT (Y545 to D952 residues) expressed in mammalian expression system assessed as residual binding level at 1 uM by Kinomescan method relative to control
# [11] = target: Serine/threonine-protein kinase PAK 5 (Homo sapiens) (UniProt Q9P286); experiment: Binding affinity to wild-type human partial length PAK7 (Y400 to H719 residues) expressed in bacterial expression system assessed as residual binding level at 1 uM by Kinomescan method relative to control; outline: as §2
# [12] = target: T1, Mast/stem cell growth factor receptor Kit; experiment: Inhibition of TEL-fused c-KIT (unknown origin) expressed in mouse BA/F3 cells assessed as growth inhibition after 72 hrs by CellTiter-Glo or CCK-8 assay; assay type: cell-based
# Outline: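 Parental BaF3 or IL-3-independent TEL-kinase BaF3 lines, made by retroviral infection and puromycin selection, grown in RPMI 1640 with 10% FBS. Cells seeded at 1–3 × 10^4 cells/mL with serial compound concentrations for 72 h. Viability read by CellTiter-Glo luminescence or CCK-8 absorbance at 450/655 nm and normalised to DMSO. GI50 obtained by triplicate testing with linear regression. Selectivity is the ratio of the two GI50 values.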
# [13] = target: Serine/threonine-protein kinase Chk1 (Homo sapiens) (UniProt O14757); experiment: Binding affinity to wild-type human partial length CHEK1 (M1 to G289 residues) expressed in bacterial expression system assessed as residual binding level at 1 uM by Kinomescan method relative to control
# [14] = target: Dual specificity mitogen-activated protein kinase kinase 1 (Homo sapiens) (UniProt Q02750); experiment: Binding affinity to wild-type human full length MEK1 (M1 to V393 residues) expressed in mammalian expression system assessed as residual binding level at 1 uM by Kinomescan method relative to control; outline: as §1
# [15] = target: Ephrin type-B receptor 2 (Homo sapiens) (UniProt P29323); experiment: Binding affinity to wild-type human partial length EPHB2 (I597 to L902 residues) expressed in bacterial expression system assessed as residual binding level at 1 uM by Kinomescan method relative to control
# [16] = target: Bone morphogenetic protein receptor type-1A (Homo sapiens) (UniProt P36894); experiment: Binding affinity to wild-type human partial length BMPR1A (Q214 to I532 residues) expressed in bacterial expression system assessed as residual binding level at 1 uM by Kinomescan method relative to control; outline: as §1
# [17] = target: 5'-AMP-activated protein kinase catalytic subunit alpha-2 (Homo sapiens) (UniProt P54646); experiment: Binding affinity to wild-type human partial length AMPK alpha2 (M1 to E306 residues) expressed in bacterial expression system assessed as residual binding level at 1 uM by Kinomescan method relative to control; outline: as §1
# [18] = target: Homeodomain-interacting protein kinase 1 (Homo sapiens) (UniProt Q86Z02); experiment: Binding affinity to wild-type human partial length HIPK1 (M146 to I555 residues) expressed in mammalian expression system assessed as residual binding level at 1 uM by Kinomescan method relative to control
# Outline: (§4)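 Kinome-wide competition binding screen against a panel of 468 purified kinases/mutants, with the test compound at a single concentration of 1 μM. Read-out is the relative binding activity of each kinase in the presence of compound.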
# [19] = target: Aurora kinase A (Homo sapiens) (UniProt O14965); experiment: Binding affinity to wild-type human partial length AURKA (E122 to K401 residues) expressed in mammalian expression system assessed as residual binding level at 1 uM by Kinomescan method relative to control; outline: as §4
# T1 sequence (P10721 whole entry, the tested form may be a part): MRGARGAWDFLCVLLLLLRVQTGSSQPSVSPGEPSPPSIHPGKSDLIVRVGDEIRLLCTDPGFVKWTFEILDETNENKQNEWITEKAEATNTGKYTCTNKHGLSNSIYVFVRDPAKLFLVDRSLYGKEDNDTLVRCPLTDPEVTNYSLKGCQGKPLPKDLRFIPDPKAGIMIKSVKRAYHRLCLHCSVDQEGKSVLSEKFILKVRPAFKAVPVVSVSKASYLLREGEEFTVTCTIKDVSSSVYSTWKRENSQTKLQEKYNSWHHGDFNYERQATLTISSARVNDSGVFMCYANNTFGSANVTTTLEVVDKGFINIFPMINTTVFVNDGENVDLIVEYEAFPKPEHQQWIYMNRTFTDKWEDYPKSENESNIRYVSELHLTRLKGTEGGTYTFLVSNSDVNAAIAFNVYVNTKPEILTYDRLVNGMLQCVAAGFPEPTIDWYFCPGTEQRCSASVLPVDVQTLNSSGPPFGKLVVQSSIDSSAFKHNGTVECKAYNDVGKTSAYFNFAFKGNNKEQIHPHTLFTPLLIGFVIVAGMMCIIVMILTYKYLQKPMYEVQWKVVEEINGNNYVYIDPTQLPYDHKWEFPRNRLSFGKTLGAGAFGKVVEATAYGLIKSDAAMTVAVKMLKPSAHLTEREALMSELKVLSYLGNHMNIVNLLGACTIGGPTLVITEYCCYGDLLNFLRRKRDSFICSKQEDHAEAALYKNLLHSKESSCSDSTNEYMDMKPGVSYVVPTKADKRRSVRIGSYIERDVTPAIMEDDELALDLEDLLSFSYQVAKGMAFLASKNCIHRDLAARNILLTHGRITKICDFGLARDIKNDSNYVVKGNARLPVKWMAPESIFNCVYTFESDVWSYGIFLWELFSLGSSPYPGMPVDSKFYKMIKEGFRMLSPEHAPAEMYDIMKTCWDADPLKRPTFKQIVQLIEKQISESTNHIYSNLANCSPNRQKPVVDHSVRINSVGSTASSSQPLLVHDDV
# Sequence of Mast/stem cell growth factor receptor Kit (Homo sapiens), P10721 [V559D,T670I] (P10721 whole entry V559D/T670I, the tested form may be a part, canonical isoform): as the sequence (P10721 whole entry, the tested form may be a part) above, with V559D, T670I counted along it
# Sequence of Serine/threonine-protein kinase PAK 5 (Homo sapiens) (Q9P286 whole entry, looked up, the tested form may be a part): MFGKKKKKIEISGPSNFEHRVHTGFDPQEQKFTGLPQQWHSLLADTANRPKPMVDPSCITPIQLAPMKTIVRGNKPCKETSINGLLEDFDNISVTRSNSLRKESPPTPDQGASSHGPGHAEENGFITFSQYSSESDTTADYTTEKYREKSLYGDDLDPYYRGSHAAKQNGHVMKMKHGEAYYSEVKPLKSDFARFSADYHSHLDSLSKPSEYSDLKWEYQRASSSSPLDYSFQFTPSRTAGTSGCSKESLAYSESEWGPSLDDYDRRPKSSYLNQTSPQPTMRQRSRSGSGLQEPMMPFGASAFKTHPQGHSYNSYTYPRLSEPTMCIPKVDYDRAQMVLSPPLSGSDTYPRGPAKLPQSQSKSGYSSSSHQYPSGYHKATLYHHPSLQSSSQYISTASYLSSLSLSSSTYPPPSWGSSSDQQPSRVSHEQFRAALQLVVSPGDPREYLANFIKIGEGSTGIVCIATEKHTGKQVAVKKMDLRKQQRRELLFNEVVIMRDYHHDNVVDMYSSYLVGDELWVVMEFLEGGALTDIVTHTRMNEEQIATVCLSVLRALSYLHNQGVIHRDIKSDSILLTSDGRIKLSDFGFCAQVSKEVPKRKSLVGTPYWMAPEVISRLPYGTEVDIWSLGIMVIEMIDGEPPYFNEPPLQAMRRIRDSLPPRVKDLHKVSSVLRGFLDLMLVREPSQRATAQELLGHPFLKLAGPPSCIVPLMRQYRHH
# Sequence of 5'-AMP-activated protein kinase catalytic subunit alpha-2 (Homo sapiens) (P54646 whole entry, looked up, the tested form may be a part): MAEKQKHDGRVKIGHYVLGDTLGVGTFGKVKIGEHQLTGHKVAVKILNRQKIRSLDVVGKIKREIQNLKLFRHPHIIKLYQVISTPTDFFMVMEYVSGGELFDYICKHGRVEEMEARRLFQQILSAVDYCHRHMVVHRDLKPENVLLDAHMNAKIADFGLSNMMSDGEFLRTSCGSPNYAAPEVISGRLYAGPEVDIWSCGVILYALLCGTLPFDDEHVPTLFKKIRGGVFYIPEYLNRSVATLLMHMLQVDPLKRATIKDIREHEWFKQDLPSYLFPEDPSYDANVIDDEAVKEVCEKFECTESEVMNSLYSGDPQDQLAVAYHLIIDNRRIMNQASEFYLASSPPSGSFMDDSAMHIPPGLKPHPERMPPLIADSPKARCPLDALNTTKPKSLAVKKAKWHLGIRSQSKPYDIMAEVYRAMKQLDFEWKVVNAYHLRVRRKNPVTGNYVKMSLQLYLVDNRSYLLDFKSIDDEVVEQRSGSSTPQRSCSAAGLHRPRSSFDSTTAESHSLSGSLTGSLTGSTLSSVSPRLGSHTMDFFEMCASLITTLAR
# Sequence of Serine/threonine-protein kinase 25 (Homo sapiens) (O00506 whole entry, looked up, the tested form may be a part): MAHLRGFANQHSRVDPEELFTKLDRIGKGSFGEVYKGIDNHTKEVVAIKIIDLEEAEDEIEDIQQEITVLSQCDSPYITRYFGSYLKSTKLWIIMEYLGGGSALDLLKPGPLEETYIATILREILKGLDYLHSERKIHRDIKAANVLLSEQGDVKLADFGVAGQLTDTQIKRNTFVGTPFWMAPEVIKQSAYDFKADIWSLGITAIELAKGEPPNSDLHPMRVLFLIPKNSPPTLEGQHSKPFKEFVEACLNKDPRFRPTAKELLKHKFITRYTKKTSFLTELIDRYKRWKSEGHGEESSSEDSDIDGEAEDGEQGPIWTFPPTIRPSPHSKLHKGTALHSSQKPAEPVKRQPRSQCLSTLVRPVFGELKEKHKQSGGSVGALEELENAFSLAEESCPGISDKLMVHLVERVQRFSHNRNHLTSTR
# Sequence of Ephrin type-B receptor 2 (Homo sapiens) (P29323 whole entry, the tested form may be a part): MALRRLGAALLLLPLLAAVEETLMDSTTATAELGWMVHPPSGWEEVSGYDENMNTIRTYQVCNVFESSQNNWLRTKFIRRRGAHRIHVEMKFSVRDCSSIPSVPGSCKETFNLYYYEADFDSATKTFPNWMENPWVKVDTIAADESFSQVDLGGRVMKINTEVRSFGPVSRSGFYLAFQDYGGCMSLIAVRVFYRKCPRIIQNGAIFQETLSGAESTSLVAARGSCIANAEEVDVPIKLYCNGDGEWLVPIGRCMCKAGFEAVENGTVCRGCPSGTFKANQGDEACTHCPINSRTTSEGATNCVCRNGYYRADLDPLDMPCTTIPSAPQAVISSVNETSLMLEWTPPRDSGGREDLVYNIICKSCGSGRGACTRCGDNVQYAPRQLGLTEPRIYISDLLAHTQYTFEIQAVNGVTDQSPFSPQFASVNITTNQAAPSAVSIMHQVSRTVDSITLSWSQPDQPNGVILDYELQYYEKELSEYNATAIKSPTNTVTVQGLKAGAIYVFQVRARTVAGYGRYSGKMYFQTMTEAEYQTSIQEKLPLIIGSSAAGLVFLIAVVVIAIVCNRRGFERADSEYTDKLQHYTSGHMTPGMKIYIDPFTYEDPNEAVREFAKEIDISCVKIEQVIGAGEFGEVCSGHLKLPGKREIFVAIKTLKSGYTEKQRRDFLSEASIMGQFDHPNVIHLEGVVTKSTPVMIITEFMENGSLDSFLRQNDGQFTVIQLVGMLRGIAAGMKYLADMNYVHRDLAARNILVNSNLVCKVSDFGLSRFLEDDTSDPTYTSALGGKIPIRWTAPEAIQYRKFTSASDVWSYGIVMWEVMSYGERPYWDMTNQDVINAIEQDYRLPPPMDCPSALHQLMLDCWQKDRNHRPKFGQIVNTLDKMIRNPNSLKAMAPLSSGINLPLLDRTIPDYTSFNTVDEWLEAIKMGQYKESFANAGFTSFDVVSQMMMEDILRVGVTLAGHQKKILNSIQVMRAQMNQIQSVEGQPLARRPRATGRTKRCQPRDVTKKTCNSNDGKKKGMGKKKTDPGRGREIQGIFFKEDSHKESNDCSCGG
# Sequence of Dual specificity mitogen-activated protein kinase kinase 3 (Homo sapiens) (P46734 whole entry, the tested form may be a part): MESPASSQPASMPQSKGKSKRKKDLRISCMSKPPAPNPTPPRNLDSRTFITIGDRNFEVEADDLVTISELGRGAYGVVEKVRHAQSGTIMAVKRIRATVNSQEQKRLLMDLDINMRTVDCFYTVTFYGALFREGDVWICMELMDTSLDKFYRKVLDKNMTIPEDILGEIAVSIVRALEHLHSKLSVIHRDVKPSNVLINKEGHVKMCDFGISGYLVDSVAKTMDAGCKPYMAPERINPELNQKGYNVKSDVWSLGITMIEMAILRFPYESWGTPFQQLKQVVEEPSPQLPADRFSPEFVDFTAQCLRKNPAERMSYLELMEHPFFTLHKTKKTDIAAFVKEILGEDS
smiles,measurement,setting,value
Cc1ccc(NC(=O)c2ccc(CN(CCN(C)C)C(=O)c3cccnc3)cc2)cc1Nc1nccc(-c2cccnc2)n1,Activity,[1],100%
same,Activity,[2],100%
same,Activity,[3],100%
same,Activity,[4],84%
same,Activity,[5],94%
same,Cmax,[6],0.0289 µg/mL
same,Activity,[7],98%
same,Activity,[8],76%
same,Activity,[9],93%
same,Activity,[10],100%
same,Activity,[11],92%
same,GI50,[12],> 10 µM
same,Activity,[13],100%
same,Activity,[14],97%
same,Activity,[15],100%
same,Activity,[16],100%
same,Activity,[17],100%
same,Activity,[18],79%
same,Activity,[19],74%
